B2AR ag – human beta-2 adrenergic receptor agonism by FAP | P07550 | Am2.2-beta2AR cells, FAP receptor internalization, flow cytometry | response, % (no concentration beside the values) | 0.43% of 340,000 active | AID 504454;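 active = response above a set limit, near 3 SD of response in nonfluorescent compounds, cut at about 42% in these data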
UPR XBP1 act – activators of adaptive arm of unfolded protein response (XBP1) | CHO-XBP1 luciferase reporter, IRE1-XBP1 UPR activation, luminescence; percent of tunicamycin response, DMSO as zero | activation, % at 20 µM | 0.33% of 330,000 active;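 active = versus positive control, 20 µM dose yields 30% or more activation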
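Material: CHO-XBP1 cells stably carrying IRE1-XBP1-driven luciferase reporter | Medium: F12 with 10% serum | Compound dosing: 20 µM single concentration, DMSO 1% | Incubation: Overnight seeding at 37 °C, 6 h compound treatment at 37 °C | Detection: Steady-Glo luminescence read | Read-out basis: % activation of reporter signal versus tunicamycin and DMSO controls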
CHOP UPR activ – apoptotic UPR (CHOP) activation | CHO-CHOP luciferase reporter, luminescence; percent of tunicamycin response over DMSO baseline | activation, % at 10 µM | 0.34% of 330,000 active | AID 449763;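 active = at 10 µM dose, activation of 40% or more, normalized to positive control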
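Evaluation: % reporter activation, DMSO baseline versus tunicamycin full activation; System: CHO-CHOP luciferase reporter cell line; Input: 500 cells/well; Incubation: 6 h compound treatment, 37 °C; Measured by: Steady-Glo luciferase luminescence; Dosing: one dose, 10 µM in 0.5% DMSO; Buffer or medium: F12 medium, 10% FBS; Benchmarks: positive tunicamycin 10 µg/mL, negative DMSO alone.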
VLA-4 inh – inhibition in a human VLA-4 binding assay | AID 2557 | VLA-4 expressing cells, ligand binding flow cytometry | 0.2% of 330,000 active | inhibition, % (about 7 µM as worked out from the volumes in the protocol); in the data active = inhibition above about 50%
CHOP inh – blocks CHOP induction under ER stress | inhibition, % at 10 µM | AID 2732 | CHO-K1 CHOP-promoter luciferase, tunicamycin-induced, 15-18 h | 3.8% of 220,000 active;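 active = compounds that reduced the stress-induced luciferase reporter signal by more than about 70% of percent inhibition, limit read from the data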
A number is an active result; – = inactive; · = no result shown. Only a selection was taken, and hits are over-represented in it overall.

SMILES	B2AR ag	UPR XBP1 act	CHOP UPR activ	VLA-4 inh	CHOP inh
CCOc1ccc(OCC(O)CNC2CCN(Cc3ccccc3)CC2)cc1 (stereo unspecified)	–	–	–	–	–
CCOc1ccc(-c2nc(N)ncc2-c2ccc(OC)cc2)c(O)c1	–	–	–	–	–
CC(=O)OC[C@]12CC[C@H]3[C@@](C)(CC[C@H]4C(C)(C)CCC[C@]34C)[C@@H]1C[C@H](C1=CC(=O)O[C@@H]1OC(C)=O)O2	·	–	–	–	·
O=C(O)/C=C/c1cn(-c2ccccc2)nc1-c1ccc(-c2ccc([N+](=O)[O-])cc2)o1	–	–	–	–	–
O=C(NC(=S)Nc1nc(-c2ccccc2)cs1)c1cccs1	–	–	–	–	74.3
CCN(CC)CCOc1ccc(C=NNc2nc3c([nH]2)c(=O)n(C)c(=O)n3C)cc1	–	·	·	·	·
NC(=O)c1nc(-c2cccs2)nc2c1[nH]c(=O)n2-c1ccc(F)cc1	–	–	–	–	76
O=C(Nc1ccc(O)c2c(=O)cc(-c3ccccc3Cl)oc12)c1ccc(Cl)c(Cl)c1	–	–	–	–	94.3
Fc1ccccc1-c1nc(NCc2ccccc2)c2ccccc2n1	–	–	–	–	–
CC(C)(C)NC(=O)COC(=O)c1ccc(NC(=O)CC#N)cc1	–	–	–	–	–
Fc1ccccc1/C=N/Nc1nc(-c2ccccn2)nc2ccccc12	·	–	168	–	–
CN(c1ccccc1)S(=O)(=O)c1cc(Cl)ccc1Cl	–	–	–	51.3	–
COc1cnn(C(C)(C)C)c(=O)c1Cl	–	–	–	–	–
COc1ccccc1-c1c(C)nn2c(N3CCCCCC3)cc(C)nc12	–	–	–	–	89.9
O=C(c1cc2ccccc2o1)N1CCN(c2ccccc2Cl)CC1	–	–	–	–	81.9
COc1c(Cl)cc(Cl)cc1C(=O)Nc1ccc(C(=O)O)cc1	–	–	–	–	–
CC(=O)c1c(C)[nH]c(C(=O)Nc2ccc(C)cc2Br)c1C	–	–	–	–	·
CCOC(=O)Cn1nnc(-c2ccc(OCC(C)C)cc2)n1	–	–	–	–	71
COc1ccc2cc(C(c3nnnn3CCc3ccccc3)N3CCCC(C)C3)c(=O)[nH]c2c1 (stereo unspecified)	–	–	–	–	86.8
CCOC(=O)CNC(=O)CSc1nnc(CCc2nc3ccccc3[nH]2)n1C	–	–	–	–	·
O=C(NCc1ccco1)c1ccc(Cn2c(=O)c3sccc3n(Cc3cccc(F)c3)c2=O)cc1	–	–	–	–	72.2
Cc1cc(Nc2ccccc2)n(-c2ccccc2)n1	–	–	–	–	–
O=C(NCC(c1ccco1)N1CCN(c2ccc(F)cc2)CC1)C1CCCCC1 (stereo unspecified)	–	–	–	–	·
Cc1ccc(Nc2nc(CSc3nnc(-c4cccs4)o3)cs2)cc1	–	–	–	–	86
Cc1ccccc1C(=O)Nc1ccc(O)c2c(=O)cc(-c3ccccc3Cl)oc12	–	–	–	·	–
SMILES	B2AR ag	UPR XBP1 act	CHOP UPR activ	VLA-4 inh	CHOP inh
COC(=O)C1(CC2CC(c3ccncc3)=NO2)CCN(C(=O)OC(C)(C)C)CC1 (stereo unspecified)	–	–	–	·	·
CC[C@@]1(C(=O)OC)N[C@H](CN(C)C(=O)COc2ccccc2)[C@@H]2C(=O)N(Cc3ccccc3)C(=O)[C@@H]21	–	–	–	–	·
CCC(C(=O)NCC1CCCO1)N(Cc1ccccc1)C(=O)CNS(=O)(=O)c1ccccc1 (stereo unspecified)	–	–	–	–	·
COc1cc(CSc2nc(-c3ccccc3)cc(=O)[nH]2)cc(OC)c1	–	–	–	–	·
CC(C)(C)NS(=O)(=O)c1ccc(NC(=O)C(Sc2ccccc2)c2ccccc2)cc1 (stereo unspecified)	–	–	–	–	75.1
S=c1[nH]nc(-c2ccncc2)n1/N=C/C=C/c1ccccc1	–	–	–	–	–
COc1cccc(C(=O)Nc2nc(-c3ccc(S(=O)(=O)N4CCOCC4)cc3)cs2)c1	–	–	–	–	84
CC(C)=CC(=O)OCC(=O)Nc1ccc(Cl)cn1	–	–	–	–	75
COC(=O)C1=C(C)N=C2SC(C#N)=C(N)N2C1c1cc(OC)c(OC)c(OC)c1 (stereo unspecified)	–	–	–	–	–
CCOC(=O)C(CCCCOc1cccc(CC)c1)C(=O)OCC	–	–	–	–	71
CC[C@@]1(C(=O)OC)N[C@H](CN(C)C(=O)c2ccc(F)cc2)[C@@H]2C(=O)N(C)C(=O)[C@@H]21	–	–	–	–	·
Cc1ccc(C)c(NS(=O)(=O)c2ccc(NC(=O)CSc3ccc(Cl)cc3)cc2)c1	–	–	–	–	94
CCOC(=O)c1c(-c2ccc(C)cc2)csc1NC(=S)NC(=O)c1ccccc1	–	–	–	–	–
CC1(C)Cc2c(sc3c2c(=N)n(Cc2ccco2)c(=O)n3Cc2ccccc2)CO1	–	–	–	–	70
COc1cc(/C=C(/C#N)C(=O)Nc2ccccc2)c(Br)cc1OCc1ccc(C(=O)O)cc1	–	–	–	–	80
CCCN(CCC)S(=O)(=O)c1ccc(C(=O)Nc2nc3c(s2)CCc2ccccc2-3)cc1	–	–	–	–	77.5
Cn1c(=O)c2cc(S(=O)(=O)Nc3cc(C(=O)O)cc(C(=O)O)c3)ccc2n(C)c1=O	–	–	–	–	–
CC1=CC(=NOC(=O)/C=C/c2ccccc2)C=C(C)C1=O	–	–	–	–	–
CCn1c(=O)c(C(=O)NNS(=O)(=O)c2ccc(C)cc2)c(O)c2ccccc21	–	–	–	–	–
Cc1cc(OCC(O)CN(C)C(=O)C(C)Oc2ccccc2)ccc1Cl (stereo unspecified)	–	–	–	–	·
COC(=O)c1ccc(NC(=O)CN2CCN(CC#N)CC2)cc1	–	–	–	–	·
CS/C(=N\S(=O)(=O)c1ccc(Cl)cc1)c1ccccc1	–	–	–	–	77
COc1ccc(S(=O)(=O)N2CCC(C(=O)NC(c3nc4ccccc4[nH]3)C(C)C)CC2)cc1 (stereo unspecified)	–	–	–	–	·
COc1cccc(Cn2c(Oc3cccc(C)c3)nc3c2c(=O)n(C)c(=O)n3C)c1	–	–	–	–	79
O=C(CCC(=O)c1ccc(F)cc1)Nc1cc(Cl)cc(Cl)c1	–	–	–	–	84
SMILES	B2AR ag	UPR XBP1 act	CHOP UPR activ	VLA-4 inh	CHOP inh
O=C(O)CCC(=O)Nc1nc2ccccc2s1	–	–	–	–	71.8
O=C(NC1CCCCC1)C(c1cccs1)N(C(=O)Cc1c[nH]c2ccccc12)c1ccc(F)cc1 (stereo unspecified)	–	–	–	–	91.0
Cc1cc(C)cc(NC(=O)N2CCC(c3nc4ccccc4o3)CC2)c1	–	–	–	–	74
COC(=O)c1c(NC(=O)COc2ccc(Cl)cc2)sc2c1CC(C)(C)NC2(C)C	–	43	–	–	·
O=C(CCCN1C(=O)S/C(=C\c2ccccc2)C1=O)NNC(=O)c1ccccc1O	–	–	–	–	95.2
CC1=C(C(=O)OCC(C)C)C(c2cccc(F)c2)N2C(=O)C(C)SC2=N1 (stereo unspecified)	–	–	–	–	78
CC(C)OC(=O)c1sc2nc(-c3ccccc3)ccc2c1N	–	–	–	–	82.9

Screening results from PubChem BioAssay.
